In ChEMBL document CHEMBL4321819, “Simple Structural Modifications Converting a Bona fide MDM2 PROTAC Degrader into a Molecular Glue Molecule: A Cautionary Tale in the Design of PROTAC Degraders” (J Med Chem, 2019) one finds IC50, Activity and fold change data, which are given here for one molecule.

Test [1] addresses T1, E3 ubiquitin-protein ligase Mdm2 (Homo sapiens, UniProt Q00987). Kind of test: Displacement of PMDM6-F fluorescent probe from human recombinant His-tagged MDM2 (1 to 118 residues) after 15 mins by fluorescence polarization assay. The procedure, abridged: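 Recombinant human His-tagged MDM2 (residues 1–118) with a FAM-labelled p53-based peptide as fluorescent probe; competitive fluorescence-polarization binding. Mean ± standard error from at least three independent experiments.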
Target sequence in this assay (Q00987 whole entry, the tested form may be a part): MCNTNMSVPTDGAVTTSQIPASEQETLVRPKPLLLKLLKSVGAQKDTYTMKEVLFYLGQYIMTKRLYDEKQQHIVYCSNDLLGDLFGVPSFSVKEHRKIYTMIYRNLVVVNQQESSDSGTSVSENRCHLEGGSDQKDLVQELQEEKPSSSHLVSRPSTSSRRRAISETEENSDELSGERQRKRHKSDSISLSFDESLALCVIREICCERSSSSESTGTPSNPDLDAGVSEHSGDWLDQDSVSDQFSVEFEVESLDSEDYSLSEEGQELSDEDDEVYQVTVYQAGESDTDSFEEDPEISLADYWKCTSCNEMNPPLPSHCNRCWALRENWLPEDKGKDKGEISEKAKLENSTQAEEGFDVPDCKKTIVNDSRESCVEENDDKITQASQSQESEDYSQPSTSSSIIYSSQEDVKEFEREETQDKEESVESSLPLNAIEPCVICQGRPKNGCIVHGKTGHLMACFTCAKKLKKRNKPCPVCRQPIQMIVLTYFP
Background: Polarisation of emitted light reports the rotation of a fluorescent probe.

For test [2], the system named is MDA-MB-231. Nature of the test: Antiproliferative activity against human MDA-MB-231 cells transfected with CRBN siRNA LQ-021086-10-0002 assessed as cell growth inhibition after 4 days by WST-8 assay. It counts as functional, cell-based. Particulars: MDA-MB-231, 72 h, in the assay text read “after 3 days” for “after 4 days”. The procedure, abridged:
(§1)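 MDA-MB-231 or MDA-MB-468 cells transfected for 2 days using Lipofectamine RNAiMAX with MDM2 siRNA, one of two CRBN siRNAs, or non-targeting control siRNA. Compound then added and growth read by WST-8 at 450 nm.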
For orientation: Tetrazolium assays rely on reduction of a dye to a coloured formazan, in cell work by metabolically active cells.

Test [3] relates to MDA-MB-231. Nature of the test: Antiproliferative activity against human MDA-MB-231 cells assessed as cell growth inhibition after 4 days in presence of control siRNA for 3 days followed by compound treatment by WST-8 assay. It counts as functional, cell-based.
Test [4] can be described thus: Antiproliferative activity against human RS4:11/IRMI-2 cells harboring p53 hotspot mutation Y236H/R249G assessed as cell growth inhibition without interaction with cereblon after 4 days by WST-8 assay. It counts as functional, cell-based. Particulars: RS4-11, 96 h. The essentials: (§2)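 Leukemia cells seeded at 10000–20000 cells/well, breast cancer lines at 5000–10000 cells/well. Serially diluted compound added, then 4 days at 37 °C, 5% CO2. Growth read with WST-8 reagent after at least 1 h, absorbance at 450 nm. RS4;11, MOLM-13 and breast lines were grown in RPMI 1640; MV-4-11 and HL-60 in IMDM; all with 10% FBS. Mean ± SE, at least three independent experiments.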

Test [5] concerns the target Eukaryotic peptide chain release factor GTP-binding subunit ERF3A (Homo sapiens, UniProt P15170). Kind of test: Induction of GSPT1 degradation in human MDA-MB-468 cells transfected with CRBN siRNA LQ-021086-11-0002 assessed as decrease in GSPT1 protein level at 0.1 uM after 2 to 24 hrs by Western blot analysis. It counts as cell-based. The procedure, abridged: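 MDA-MB-231 or MDA-MB-468 cells transfected 2 days with CRBN siRNA (Lipofectamine RNAiMAX; non-targeting siRNA as control), then exposed to 0.1 μM for 2 h or 24 h. Cell culture was RPMI 1640 with 10% FBS at 37 °C, 5% CO2. GSPT1 and cereblon protein were probed by Western blot.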
(In general: In western blotting, separated proteins are transferred to a membrane and probed.)

Test [6] deals with MDA-MB-231. Nature of the test: Antiproliferative activity against human MDA-MB-231 cells harboring mutant p53 assessed as cell growth inhibition without interaction with cereblon after 4 days by WST-8 assay. It counts as functional, cell-based. The note with it: MDA-MB-231, 96 h.
In test [7] the test system is MDA-MB-231. Kind of test: Antiproliferative activity against human MDA-MB-231 cells transfected with CRBN siRNA LQ-021086-11-0002 assessed as cell growth inhibition after 4 days by WST-8 assay. It counts as functional, cell-based. The note with it: MDA-MB-231, 96 h. The procedure, abridged: as §1
Test [8] addresses Cellular tumor antigen p53 (Homo sapiens) (UniProt P04637). Nature of the test: Activation of p53 in human RS4:11 cells assessed as increase in BAX mRNA expression at 3 nM after 1 to 2 hrs by qRT-PCR analysis. It counts as cell-based. The essentials: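 RS4;11 cells (RPMI 1640, 10% FBS, 37 °C, 5% CO2) treated with 3 nM or 10 nM compound; total RNA extracted and mRNA of p53 targets MDM2, CDKN1A, PUMA and BAX quantified by qRT-PCR. Mean ± standard error from at least three independent experiments.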

The target of test [9] is T1, E3 ubiquitin-protein ligase Mdm2. Nature of the test: Induction of MDM2 degradation in human RS4:11 cells assessed as downregulation of MDM2 at 1 to 30 nM after 1 hr by Western blot analysis. It counts as cell-based. The procedure, abridged:
(§3)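 Western blots of MDM2 and p53 protein were run on RS4;11 cells (wild-type p53) in RPMI 1640 with 10% FBS. 2×10^6 cells/well were treated at the indicated concentrations for 1 h or 2 h. Lysis was in ice-cold buffer with protease inhibitor, followed by probing with specific antibodies.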
Target sequence in this assay (Q00987 whole entry, looked up, the tested form may be a part): as the sequence (Q00987 whole entry, the tested form may be a part) above

The next test deals with RS4-11. Kind of test: Antiproliferative activity against human RS4:11 cells expressing wild type p53 assessed as cell growth inhibition after 4 days by WST-8 assay. It counts as functional, cell-based. The note with it: RS4-11, 96 h. The procedure, abridged: as §2
In test [10] the target is T2, Protein cereblon/Eukaryotic peptide chain release factor GTP-binding subunit ERF3A/DNA damage-binding protein 1/Cullin-4A (Homo sapiens) (UniProt Q96SW2+Q16531+Q13619+P15170). Kind of test: Protac activity at GSPT1/CUL4/DDB1/CRBN in human RS4:11 cells expressing wild type p53 assessed as decrease in GSPT1 protein level measured upto 24 hrs by Western blot analysis. It counts as cell-based. The essentials: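 RS4;11 (wild-type p53) or RS4;11/IRMI-2 (MDM2 inhibitor-resistant derivative, mutant p53) cells kept in RPMI 1640 with 10% FBS at 37 °C, 5% CO₂. 2×10^6 cells/well treated at the indicated concentrations and times, then lysed in ice-cold lysis buffer with protease inhibitor. GSPT1 detected by Western blot with a specific antibody.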
T2 sequence (P15170 whole entry, looked up): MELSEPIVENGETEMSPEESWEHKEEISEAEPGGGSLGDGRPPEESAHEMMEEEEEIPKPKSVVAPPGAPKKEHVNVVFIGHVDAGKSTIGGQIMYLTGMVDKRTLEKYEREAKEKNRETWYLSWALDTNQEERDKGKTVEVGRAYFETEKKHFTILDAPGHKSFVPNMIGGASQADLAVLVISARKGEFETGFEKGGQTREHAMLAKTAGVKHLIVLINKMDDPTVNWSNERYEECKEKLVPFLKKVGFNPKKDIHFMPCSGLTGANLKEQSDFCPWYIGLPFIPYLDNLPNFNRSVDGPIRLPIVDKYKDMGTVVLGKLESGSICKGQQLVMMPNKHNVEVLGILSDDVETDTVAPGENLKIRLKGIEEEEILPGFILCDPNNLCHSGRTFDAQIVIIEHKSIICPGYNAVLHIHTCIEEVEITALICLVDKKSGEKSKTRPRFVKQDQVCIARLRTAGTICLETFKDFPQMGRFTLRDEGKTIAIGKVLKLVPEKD
T2 sequence (Q13619 whole entry, looked up): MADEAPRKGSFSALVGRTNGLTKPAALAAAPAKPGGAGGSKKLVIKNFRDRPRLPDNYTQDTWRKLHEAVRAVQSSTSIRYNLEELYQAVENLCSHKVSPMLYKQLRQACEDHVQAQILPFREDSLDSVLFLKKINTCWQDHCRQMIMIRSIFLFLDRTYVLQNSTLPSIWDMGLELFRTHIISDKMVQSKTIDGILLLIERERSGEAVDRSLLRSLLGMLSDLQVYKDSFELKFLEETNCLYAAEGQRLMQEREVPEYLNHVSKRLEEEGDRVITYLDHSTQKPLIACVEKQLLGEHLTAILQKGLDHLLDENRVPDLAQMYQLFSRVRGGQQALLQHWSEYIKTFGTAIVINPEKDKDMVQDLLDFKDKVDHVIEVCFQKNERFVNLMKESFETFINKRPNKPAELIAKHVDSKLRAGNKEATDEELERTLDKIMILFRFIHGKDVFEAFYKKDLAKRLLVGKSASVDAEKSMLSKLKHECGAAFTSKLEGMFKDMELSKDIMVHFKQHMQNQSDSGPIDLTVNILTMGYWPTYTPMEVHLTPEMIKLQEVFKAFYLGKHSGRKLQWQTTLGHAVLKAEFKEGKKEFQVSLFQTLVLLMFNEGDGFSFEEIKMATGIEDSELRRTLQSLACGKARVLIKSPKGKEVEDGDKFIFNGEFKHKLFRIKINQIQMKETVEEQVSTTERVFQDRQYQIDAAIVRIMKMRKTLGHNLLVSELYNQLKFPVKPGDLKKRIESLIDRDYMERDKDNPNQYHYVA
T2 sequence (Q16531 whole entry, looked up): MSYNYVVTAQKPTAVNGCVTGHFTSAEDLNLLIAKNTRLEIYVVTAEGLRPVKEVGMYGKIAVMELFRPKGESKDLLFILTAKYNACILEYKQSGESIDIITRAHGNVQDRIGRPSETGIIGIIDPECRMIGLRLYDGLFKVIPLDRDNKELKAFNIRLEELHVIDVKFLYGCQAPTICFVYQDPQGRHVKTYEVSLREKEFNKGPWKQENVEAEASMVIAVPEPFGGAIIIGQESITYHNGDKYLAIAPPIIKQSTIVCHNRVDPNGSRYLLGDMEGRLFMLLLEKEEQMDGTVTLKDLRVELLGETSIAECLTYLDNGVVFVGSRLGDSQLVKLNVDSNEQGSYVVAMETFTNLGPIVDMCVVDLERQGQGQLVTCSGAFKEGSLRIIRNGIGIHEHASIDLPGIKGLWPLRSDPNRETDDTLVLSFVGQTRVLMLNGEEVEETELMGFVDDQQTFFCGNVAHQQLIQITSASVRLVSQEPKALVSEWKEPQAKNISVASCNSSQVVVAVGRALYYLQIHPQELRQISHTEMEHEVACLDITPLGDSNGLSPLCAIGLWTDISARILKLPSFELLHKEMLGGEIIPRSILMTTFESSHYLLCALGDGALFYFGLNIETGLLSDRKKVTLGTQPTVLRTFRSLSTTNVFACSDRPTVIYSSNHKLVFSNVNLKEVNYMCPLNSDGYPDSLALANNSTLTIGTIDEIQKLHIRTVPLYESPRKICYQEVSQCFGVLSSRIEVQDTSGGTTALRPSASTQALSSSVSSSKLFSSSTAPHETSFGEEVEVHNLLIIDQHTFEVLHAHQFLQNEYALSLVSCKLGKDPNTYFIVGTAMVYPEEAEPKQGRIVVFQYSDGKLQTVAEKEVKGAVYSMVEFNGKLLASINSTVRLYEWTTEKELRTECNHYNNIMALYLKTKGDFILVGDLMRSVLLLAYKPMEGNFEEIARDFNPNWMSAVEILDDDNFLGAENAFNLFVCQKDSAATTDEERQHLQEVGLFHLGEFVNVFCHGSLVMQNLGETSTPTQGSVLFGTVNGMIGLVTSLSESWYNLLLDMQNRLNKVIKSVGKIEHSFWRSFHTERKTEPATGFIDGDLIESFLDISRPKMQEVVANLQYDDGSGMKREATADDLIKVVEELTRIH
T2 sequence (Q96SW2 whole entry, looked up): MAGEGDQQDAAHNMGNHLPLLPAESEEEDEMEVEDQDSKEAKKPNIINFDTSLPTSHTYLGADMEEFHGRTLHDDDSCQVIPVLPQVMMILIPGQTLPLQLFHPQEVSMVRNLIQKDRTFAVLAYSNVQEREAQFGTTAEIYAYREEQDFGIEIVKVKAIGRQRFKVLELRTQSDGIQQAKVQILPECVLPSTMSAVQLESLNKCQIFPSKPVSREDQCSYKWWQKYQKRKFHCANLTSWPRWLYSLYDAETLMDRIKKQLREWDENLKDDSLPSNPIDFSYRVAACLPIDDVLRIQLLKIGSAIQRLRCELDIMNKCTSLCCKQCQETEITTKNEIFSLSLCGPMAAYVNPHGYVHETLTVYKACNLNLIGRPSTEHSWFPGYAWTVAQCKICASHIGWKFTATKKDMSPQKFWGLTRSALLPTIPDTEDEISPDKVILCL

Test [11] has as its system MDA-MB-468. Nature of the test: Antiproliferative activity against human MDA-MB-468 cells harboring mutant p53 assessed as cell growth inhibition after 4 days by WST-8 assay. Particulars: MDA-MB-468, 96 h. It counts as functional, cell-based. The procedure, abridged:
as §2

Test [12] has as its target T2, Protein cereblon/Eukaryotic peptide chain release factor GTP-binding subunit ERF3A/DNA damage-binding protein 1/Cullin-4A (Homo sapiens). Nature of the test: Protac activity at GSPT1/CUL4/DDB1/CRBN in human RS4:11/IRMI-2 cells harboring p53 hotspot mutation Y236H/R249G assessed as decrease in GSPT1 protein level by measuring fold change of protein level before and after treatment at 0.1 uM measured after 3 hrs relative to control.

Test [13] deals with MDA-MB-468. Nature of the test: Antiproliferative activity against human MDA-MB-468 cells transfected with CRBN siRNA LQ-021086-10-0002 assessed as cell growth inhibition after 4 days by WST-8 assay. It counts as functional, cell-based. Particulars: MDA-MB-468, 96 h. The procedure, abridged: as §1
The target in test [14] is T2, Protein cereblon/Eukaryotic peptide chain release factor GTP-binding subunit ERF3A/DNA damage-binding protein 1/Cullin-4A (Homo sapiens). Nature of the test: Protac activity at GSPT1/CUL4/DDB1/CRBN in human RS4:11 cells expressing wild type p53 assessed as effect on GSPT1 mRNA level after 3 hrs by qRT-PCR analysis. It counts as cell-based. The essentials: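 Total RNA taken from treated cells at the indicated time points. RNA concentration measured on a plate reader. GSPT1 mRNA quantified by qRT-PCR. Data are mean ± standard error from at least three independent experiments.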

In test [15] the target is T1, E3 ubiquitin-protein ligase Mdm2. Kind of test: Induction of MDM2 degradation in human RS4:11 cells assessed as downregulation of MDM2 at 1 to 30 nM after 2 hrs by Western blot analysis. It counts as cell-based. The essentials: as §3
Target sequence in this assay (Q00987 whole entry, looked up, the tested form may be a part): as the sequence (Q00987 whole entry, the tested form may be a part) above
Test [16] has the same target. Kind of test: Induction of MDM2 degradation in human RS4:11/IRMI-2 cells harboring p53 hotspot mutation Y236H/R249G assessed as downregulation of MDM2 at 1 to 30 nM after 2 hrs by Western blot analysis. It counts as cell-based. The procedure, abridged: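 RS4;11/IRMI-2 cells are an MDM2 inhibitor-resistant line derived from RS4;11, with p53 mutations confirmed by sequencing. 2×10^6 cells/well were treated 2 h at the indicated concentrations. MDM2 protein was probed by Western blot after lysis in ice-cold buffer with protease inhibitor.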
Target sequence in this assay (Q00987 whole entry, looked up, the tested form may be a part): as the sequence (Q00987 whole entry, the tested form may be a part) above

Active and inactive are the calls of the source. The rule behind the calls is not given here.

Sequence of Cellular tumor antigen p53 (Homo sapiens) (P04637 whole entry, looked up): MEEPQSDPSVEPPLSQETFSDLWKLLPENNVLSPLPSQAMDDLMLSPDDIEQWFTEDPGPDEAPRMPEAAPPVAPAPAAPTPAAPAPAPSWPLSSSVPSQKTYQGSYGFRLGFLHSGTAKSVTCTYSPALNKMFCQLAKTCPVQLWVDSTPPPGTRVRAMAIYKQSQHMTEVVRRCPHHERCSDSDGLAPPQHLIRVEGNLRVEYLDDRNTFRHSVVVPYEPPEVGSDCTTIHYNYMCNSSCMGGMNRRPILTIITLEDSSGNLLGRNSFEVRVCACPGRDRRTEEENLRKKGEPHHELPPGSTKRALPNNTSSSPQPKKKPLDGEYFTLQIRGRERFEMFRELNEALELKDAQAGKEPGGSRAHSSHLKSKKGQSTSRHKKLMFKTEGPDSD
Sequence of Eukaryotic peptide chain release factor GTP-binding subunit ERF3A (P15170 whole entry): as the sequence (P15170 whole entry, looked up) above

Usually IC50 stands for the concentration needed to halve the response being measured. In the case of `O=C1CCC(N2Cc3c(CCCCCNC(=O)[C@@H]4NC5(CCCCC5)[C@@]5(C(=O)Nc6cc(Cl)ccc65)[C@H]4c4cccc(Cl)c4F)cccc3C2=O)C(=O)N1` (some centres not stated), the IC50 in test [1] is 67.5 nM; in the test with MDA-MB-231 [2], above 3000 nM; in the test with MDA-MB-231 [3], 30 nM; in test [4], 2.6 nM; in the test on MDA-MB-231 [6], 39.4 nM; in the test on MDA-MB-231 [7], above 3000 nM. Also, the IC50 is 3.5 nM in the test on RS4-11, 26.4 nM in the test with MDA-MB-468 [11] and above 1000 nM in the test with MDA-MB-468 [13]. Also, the result in [5], in [8], in [9] and in test [14] was inactive. Further, the Activity entry in test [10] was “Dose-dependent effect”. In addition, the fold change in [12] worked out at 3.7. For the same molecule, the result in [15] and in test [16] was Active.
